# Measurements as given in ChEMBL document CHEMBL1130176, “Selective inhibitors of cyclic AMP-specific phosphodiesterase: heterocycle-condensed purines” (J Med Chem, 1997).
# Assays:
# Cavia porcellus [1] = organism: Cavia porcellus; test: In vitro positive chronotropic effect; format: functional
# In short: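 Isolated right atrium from male Hartley guinea pigs (300–500 g) in Krebs–Henseleit, 25 °C, 95% O2–5% CO2, 0.5 g tension. Cumulative compound concentrations; beating rate recorded by cardiotachometer triggered by isometric contraction. EC20 is the concentration raising unstimulated rate by 20%, from over five concentrations. DMSO below 0.5% final.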
# Phosphodiesterase 1 = Phosphodiesterase 1 (Homo sapiens, UniProt P54750+Q01064+Q14123); test: Inhibitory activity against PDE1 from cerebral cortex; format: tissue-based
# In short: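 PDE I (Ca2+/calmodulin-stimulated, cerebral cortex) and PDE III (cGMP-inhibited, heart) isolated by the Reeves method. […] IC50 fitted by nonlinear least squares. Final DMSO below 0.5%.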
# Cavia porcellus [2] = organism: Cavia porcellus; test: Negative inotropic response to adenosine in guinea pig left atrium; format: functional; details: Cardiac atrium, read-out: pA2 (converted)
# Cavia porcellus [3] = organism: Cavia porcellus; test: Compound was tested in vitro for positive chronotropic action.; format: functional
# In short: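 Isolated right atrium from male Hartley guinea pig (300–500 g) in Krebs–Henseleit, 95% O2–5% CO2, 25 °C, 0.5 g tension. Cumulative compound concentrations, at least five spanning the EC20. Beating rate recorded by cardiotachometer triggered by isometric contraction. Value is the concentration raising the unstimulated rate by 20% (EC20). DMSO below 0.5% final.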
# Phosphodiesterase 3 = Phosphodiesterase 3 (Homo sapiens, UniProt Q14432+Q13370); test: Inhibitory activity against Phosphodiesterase 3 from heart.; format: protein assay
# In short: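 PDE I (Ca2+/calmodulin-stimulated, cerebral cortex) and PDE III (cGMP-inhibited, heart) isolated by the Reeves method. IC50 fitted by nonlinear least squares. Final DMSO below 0.5%.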
# Cavia porcellus [4] = organism: Cavia porcellus; test: Tested in vitro for tracheal relaxation; format: functional; details: Trachea
# In short: (§1)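 Tracheal ring-chains from male Hartley guinea pigs (300–500 g), 37 °C Krebs–Henseleit pH 7.4, 95% O2–5% CO2, 0.5 g tension, isometric recording. After full relaxation with 1.0 μM isoprenaline and washout, spontaneous tone redeveloped. Cumulative compound concentrations then given, at least five spanning the EC50.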
# Phosphodiesterase 4 = Phosphodiesterase 4 (Homo sapiens, UniProt P27815+Q08499+Q07343+Q08493); test: Inhibitory activity against Phosphodiesterase 4 from cerebral cortex.
# Cavia porcellus [5] = organism: Cavia porcellus; test: In vitro guinea pig tracheal relaxation; format: functional; details: Trachea; in short: as §1
# Suncus murinus [6] = test: Emetic effect in shrews at 10 mg/kg peroral dose, 3 of 3 animals affected; format: functional; details: route oral
# Suncus murinus [7] = test: (§2) Emetic effect in shrews at 30 mg/kg peroral dose, 0 of 3 animals affected; format: functional; details: route oral
# Suncus murinus [8] = test: Emetic effect in shrews at 100 mg/kg peroral dose, 0 of 3 animals affected; format: functional; details: route oral
# Suncus murinus [9] = test: as §2; format: functional; details: route oral; remark: listed apart in the source
# Suncus murinus [10] = test: Emetic effect in shrews at 30 mg/kg peroral dose, 3 of 3 animals affected; format: functional; details: route oral
SMILES,IC50 (Phosphodiesterase 1),EC20 (Cavia porcellus [3]),IC50 (Phosphodiesterase 3),EC50 (Cavia porcellus [4]),IC50 (Phosphodiesterase 4),also measured
Cn1c(=O)c2nc[nH]c2n(C)c1=O.O [THEOPHYLLINE],356 µM,–,–,–,–,EC20 (Cavia porcellus [1]): 88 µM; Kb (Cavia porcellus [2]): 29.5 µM
CCCn1cnc2c1n(CCC)c(=O)n1nnnc21,> 100 µM,> 100 µM,> 100 µM,68 µM,39 µM,–
CCCN1C(=O)N2CCCN=C2c2ncn(CCC)c21,> 100 µM,> 100 µM,> 100 µM,2.1 µM,4.7 µM,–
CCCN1C(=O)N2CCN=C2c2[nH]cnc21,> 100 µM,> 100 µM,> 100 µM,31 µM,> 100 µM,–
CCCn1cnc2c1c1nccn1c(=O)n2CCC,14 µM,84 µM,> 100 µM,0.7 µM,1.9 µM,–
CCCCOc1cc(CC2CNC(=O)N2)ccc1OC (stereo unspecified) [RO-201724],> 300 µM,–,> 300 µM,–,–,EC20 (Cavia porcellus [1]): > 100 µM; EC50 (Cavia porcellus [5]): 0.12 µM
CCCn1c(=O)n2ccnc2c2[nH]cnc21,> 100 µM,90 µM,> 100 µM,1.6 µM,3.1 µM,–
CCCN1C(=O)N2CCCCN=C2c2[nH]cnc21,> 100 µM,> 100 µM,> 100 µM,53 µM,> 100 µM,–
CCCn1c(=O)n2nnnc2c2[nH]cnc21,> 100 µM,> 100 µM,> 100 µM,> 100 µM,> 100 µM,–
CCCn1cnc2c1n(CCC)c(=O)n1ccnc21,40 µM,19 µM,> 100 µM,0.5 µM,1.4 µM,Emesis (Suncus murinus [6]): 3
COc1ccc(C2CNC(=O)C2)cc1OC1CCCC1 (stereo unspecified) [ROLIPRAM],–,–,–,–,–,Emesis (Suncus murinus [6]): 3
CCCN1C(=O)N2CCN=C2c2c1ncn2CCC,> 100 µM,> 100 µM,> 100 µM,2.5 µM,5.1 µM,–
CCCN1C(=O)N2CCCN=C2c2c1ncn2CCC,> 100 µM,> 100 µM,> 100 µM,8.2 µM,49 µM,–
CCCN1C(=O)N2CCN=C2c2ncn(CCC)c21,> 100 µM,> 100 µM,> 100 µM,1 µM,1.6 µM,Emesis (Suncus murinus [7]): 0; Emesis (Suncus murinus [8]): 0; Emesis (Suncus murinus [9]): 0
CCCCn1c(=O)c2c(ncn2CC(C)=O)n(CCCC)c1=O [DENBUFYLLINE],–,–,–,–,–,Emesis (Suncus murinus [10]): 3
CCCN1C(=O)N2CCCCN=C2c2ncn(CCC)c21,> 100 µM,> 100 µM,> 100 µM,2.5 µM,13 µM,–
CCCN1C(=O)N2CCCN=C2c2[nH]cnc21,> 100 µM,> 100 µM,> 100 µM,22 µM,> 100 µM,–
Nc1cc(-c2ccncc2)c[nH]c1=O [INAMRINONE],> 300 µM,62 µM,–,7.4 µM,–,–
CCCn1cnc2c1c1nnnn1c(=O)n2CCC,> 100 µM,> 100 µM,> 100 µM,51 µM,18 µM,–
